From PubChem
Fibroblast inh: blocks proliferation of human lung fibroblasts; LL 47 human lung fibroblast viability, ATP luminescence; active compounds read low; viability, % at 10 µM; hit rate 1.1% among 85,000; AID 719;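 active = viability at or below 50% in the single dose screen; inactive = viability above 50%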;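 also: compound exposure lasted 72 h before the ATP readout; 100% = median luminescence of untreated cell-only wells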
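Material: Human LL 47 lung fibroblast cells | Input: 1,150 cells/well | Buffer or medium: IMEM plus 15% FBS | Compound dosing: 0.1% DMSO in all compound wells | Times: Overnight cell rest, 72 h compound treatment at 37 °C | Signal: CellTiter-Glo luminescence measuring cellular ATP | Measure: % viability versus median cells-only luminescence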
HCT116 bCat-KO: beta-catenin-lacking colon tumor cell growth suppression; HCT116 beta-catenin knockout viability, CellTiter-Glo, 60 h; active compounds read low; viability, % at 10 µM; hit rate 1.5% among 140,000; AID 818;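 active = viability at or under a set limit, the compound median less 4 SD, cut at about 6% in these data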;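 also: 0% = Hyamine 1622 control at 20 µM and 100% = untreated cell control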
H69AR inhibit: growth inhibitors of human H69AR lung tumor cells. H69AR lung tumor viability, ATP luminescence, 72 h; active compounds read low. viability, % at 10 µM. hit rate 6% among 85,000;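 active = viability at or below 40%; inactive = viability above 40%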;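 also: multidrug resistant small cell line overexpressing MRP-1 efflux transporter; 100% = mean luminescence of untreated control wells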
PTEN del growth: suppresses growth of cells with PTEN deletion; HCT116 PTEN-null viability, CellTiter-Glo, 60 h; active compounds read low; viability, % at 10 µM; hit rate 1.2% among 140,000; AID 827;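 active = viability at or below a set limit, 4 SD under the median of all tested compounds, cut at about 3.7% in these data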;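 also: PTEN knockout HCT116 line with beta catenin targeted HCT116 as companion control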
HUVEC inhibit: blocks proliferation of human endothelial cells | hit rate 1.1% among 86,000 | viability, % at 10 µM (by protocol) | AID 648 | HUVEC proliferation, CellTiter-Glo luminescence, 72 h; active compounds read low;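 active = viability at or below 30%; inactive = viability above 30%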;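 also: 100% = median luminescence of DMSO-only cell control wells on each plate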
The depositor's hits bear a star; . = no result shown. The entries come from a sample that favours hits as a whole.

SMILES	Fibroblast inh	HCT116 bCat-KO	H69AR inhibit	PTEN del growth	HUVEC inhibit
Cc1ccc(-c2nn(CC(=O)NCc3ccco3)c(=O)c3ccccc23)cc1	63	5.2*	22*	7	81
O=S(=O)(CCSc1ccccn1)c1nc2ccccc2s1	43*	35	1.9*	53	37
CCOC(=O)C1=C(Cc2ccc(C)cc2)C(=O)c2ccccc2C1=O	73	80	2.0*	78	18*
CCc1nc(SCc2nc3ccccc3[nH]2)c2oc3ccccc3c2n1	90	69	40*	48	79
CC1=CC(C)(C)Nc2ccc(OC(=O)CN3C(=O)CCC3=O)cc21	.	1.0*	.	1.5*	.
N=c1n(CCN2CCCC2)c2ccccc2n1CC(O)c1ccco1 (stereo not given)	97	92	84	86	86
CC12CCCc3c(O)cc(=O)n(c31)-c1ccccc12 (stereo not given)	.	99	.	98	.
CCOc1ccc(-c2[nH]ncc2Oc2ccccc2OC)c(O)c1	97	86	46	86	84
Cc1ccccc1-c1nc(CN2CCC(C(=O)NCCCN3CC(C)CC(C)C3)CC2)c(C)o1 (stereo not given)	77	32	64	36	14*
CCOC(=O)c1c(CN2CCN(c3ccccc3)CC2)oc2ccc(O)cc12	92	86	31*	70	27*
CC(=O)c1cc2c(cc1NC(=O)c1cc(C)nn1-c1ccccc1)OCO2	74	35	33*	33	46
N#Cc1c(N)nc(SCC(=O)C23CC4CC(CC(C4)C2)C3)c(C#N)c1-c1ccc(Cl)cc1	77	65	16*	79	53
O=C(Nc1ccc(F)cc1)N(CCCN1CCOCC1)Cc1cc2cc3c(cc2[nH]c1=O)OCCO3	90	62	61	66	81
CN1/C(=C/C(=O)c2cccs2)Sc2ccccc21	90	65	47	64	74
O=C(C#Cc1cccc([N+](=O)[O-])c1)c1ccccc1	48*	8	2.6*	3.7*	61
Cc1ccc2cc(CN(CCN3CCCC3)C(=O)Nc3ccc(F)cc3)c(=O)[nH]c2c1C	85	21	38*	20	66
CSC(=NC#N)N1CCN(c2cccc(Cl)c2)CC1	.	78	.	81	.
CNC(CC(=O)c1ccc([N+](=O)[O-])cc1)C(Cl)(Cl)Cl (stereo not given)	.	2.6*	.	3.4*	.
Cc1ccc(C)c(NS(=O)(=O)c2cc(C(=O)Nc3ccccc3-c3ccccc3)ccc2Cl)c1	.	73	.	66	.
CC(C)CCNC(=O)c1cnn2c(C(F)(F)F)cc(-c3ccco3)nc12	97	66	56	59	86
C=CCNc1nc(-c2ccccn2)nnc1-c1ccccc1	14*	14	40	15	12*
COc1ccccc1/C=C/C1(C(=O)NC2CCCC2)CC(=O)N1c1ccc(F)cc1 (stereo not given)	1.9*	17	0.5*	15	35
COc1ccc(Cl)cc1N1CCN(CCNC(=O)Nc2ccccc2C)CC1	75	55	19*	50	5.3*
CNC(=O)c1c(O)c2cccc3c2n(c1=O)CC3	95	.	103	.	102
O=c1cc(CN2CCN(c3ccc(F)cc3)CC2)c2cc3c(cc2o1)CCCC3	68	90	32*	87	54
SMILES	Fibroblast inh	HCT116 bCat-KO	H69AR inhibit	PTEN del growth	HUVEC inhibit
Nc1ccc2nc(-c3ccccc3)[nH]c2c1	100	81	33*	87	86
Cc1ccc(C(=O)/C=C/c2cn(CN3CCN(C)CC3)c3ccccc23)cc1	89	70	5.8*	72	64
COC(=O)c1cc(NC(=O)c2c(Cl)nc3sccn23)cc(C(=O)OC)c1	6.7*	57	36*	63	68
COc1ccc(OC)c(C(=O)COC(=O)c2ccc(C)o2)c1	98	89	92	96	99
Cc1nnc(NC(=O)c2ccc(S(=O)(=O)N3CCCCCC3)cc2)o1	98	56	59	78	86
CCOC(=O)C(C(C)=O)C(c1ccc(OCCC(C)C)cc1)C(C(C)=O)C(=O)OCC (stereo not given)	90	74	80	73	103
CCOc1cccc(-c2nnc3sc(-c4cccs4)nn23)c1	92	104	33*	105	92
Cc1cn([C@H]2C[C@H](N=[N+]=[N-])[C@@H](CO)O2)c(=O)[nH]c1=O	100	83	91	87	110
COc1cc(CNc2ccc3[nH]c(=O)[nH]c3c2)cc(Br)c1OCC(=O)NC(C)(C)C	82	85	9.9*	88	86
N#CC1=C(N)OC2=C(C(=O)CCC2)C1Cc1ccccc1 (stereo not given)	94	.	98	.	90
CCC(C)C(NC(=O)[C@@H](NC(=O)c1ccccc1F)C(C)C)C(=O)OC (stereo not given in full)	.	81	.	84	.
